# ABCG2 inh: inhibitors of human ABCG2 transporter, ABCB1 counter-screen; IgMXP3 cells, JC-1 efflux, flow cytometry; inhibition, % at 6.6 µM; 0.1% of 190,000 active;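 active means inhibition above 80%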;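 further: 0% = DMSO and 100% = nicardipine control wells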
#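 Test system: IgMXP3 cells (ABCG2) mixed with DDAO far-red-labelled CCRF-Adr cells (ABCB1). Reagent: JC-1 transporter substrate. Compound dosing: single test compound dose, 6.6 µM final. Times: 10 min compound exposure, 25 °C. Detection: flow cytometry of retained JC-1 fluorescence. Read-out basis: efflux inhibition in percent versus controls. Controls: nicardipine and DMSO wells.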
# PMI act hi M6P: PMI (human) activation, high substrate; 0.34% of 190,000 active; coupled PMI enzyme assay, resazurin fluorescence, 20 min; active compounds read high; 1 = untreated enzyme, 0 = substrate-free blank; P34949; activation factor at 20 µM;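 active means activation factor of 2 or more at 20 µM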
#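 test system = human PMI in coupled enzyme assay | medium = HEPES-buffered pH 7.4 with magnesium and detergent | also added = 1.0 mM mannose-6-phosphate substrate with 0.22 mM NADP+ | compound = 20 µM single dose | times = 20 min incubation at room temperature | measured by = resorufin fluorescence (Ex 544/Em 590 nm) from resazurin via diaphorase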
# PMI act: phosphomannose isomerase (human) activation; P34949; purified human PMI, coupled resazurin fluorescence, 20 min; active compounds read high; 1 = vehicle control, 0 substrate-free wells; activation factor at 20 µM; 0.005% of 190,000 active;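 active means activation factor of 2 or more at 20 µM, relative to plate controls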
# ABCB1 inh: human ABCB1 inhibition, ABCG2 as counter-screen | 0.067% of 190,000 active | P08183 | CCRF-Adr cells, JC-1 efflux, flow cytometry | AID 1326 | inhibition, % at 6.6 µM; in the data active means inhibition above about 40%;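 further: 0% = vehicle and 100% = reference inhibitor; higher value means more JC-1 retained so stronger ABCB1 efflux block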
# Target sequence (P08183 whole entry, looked up): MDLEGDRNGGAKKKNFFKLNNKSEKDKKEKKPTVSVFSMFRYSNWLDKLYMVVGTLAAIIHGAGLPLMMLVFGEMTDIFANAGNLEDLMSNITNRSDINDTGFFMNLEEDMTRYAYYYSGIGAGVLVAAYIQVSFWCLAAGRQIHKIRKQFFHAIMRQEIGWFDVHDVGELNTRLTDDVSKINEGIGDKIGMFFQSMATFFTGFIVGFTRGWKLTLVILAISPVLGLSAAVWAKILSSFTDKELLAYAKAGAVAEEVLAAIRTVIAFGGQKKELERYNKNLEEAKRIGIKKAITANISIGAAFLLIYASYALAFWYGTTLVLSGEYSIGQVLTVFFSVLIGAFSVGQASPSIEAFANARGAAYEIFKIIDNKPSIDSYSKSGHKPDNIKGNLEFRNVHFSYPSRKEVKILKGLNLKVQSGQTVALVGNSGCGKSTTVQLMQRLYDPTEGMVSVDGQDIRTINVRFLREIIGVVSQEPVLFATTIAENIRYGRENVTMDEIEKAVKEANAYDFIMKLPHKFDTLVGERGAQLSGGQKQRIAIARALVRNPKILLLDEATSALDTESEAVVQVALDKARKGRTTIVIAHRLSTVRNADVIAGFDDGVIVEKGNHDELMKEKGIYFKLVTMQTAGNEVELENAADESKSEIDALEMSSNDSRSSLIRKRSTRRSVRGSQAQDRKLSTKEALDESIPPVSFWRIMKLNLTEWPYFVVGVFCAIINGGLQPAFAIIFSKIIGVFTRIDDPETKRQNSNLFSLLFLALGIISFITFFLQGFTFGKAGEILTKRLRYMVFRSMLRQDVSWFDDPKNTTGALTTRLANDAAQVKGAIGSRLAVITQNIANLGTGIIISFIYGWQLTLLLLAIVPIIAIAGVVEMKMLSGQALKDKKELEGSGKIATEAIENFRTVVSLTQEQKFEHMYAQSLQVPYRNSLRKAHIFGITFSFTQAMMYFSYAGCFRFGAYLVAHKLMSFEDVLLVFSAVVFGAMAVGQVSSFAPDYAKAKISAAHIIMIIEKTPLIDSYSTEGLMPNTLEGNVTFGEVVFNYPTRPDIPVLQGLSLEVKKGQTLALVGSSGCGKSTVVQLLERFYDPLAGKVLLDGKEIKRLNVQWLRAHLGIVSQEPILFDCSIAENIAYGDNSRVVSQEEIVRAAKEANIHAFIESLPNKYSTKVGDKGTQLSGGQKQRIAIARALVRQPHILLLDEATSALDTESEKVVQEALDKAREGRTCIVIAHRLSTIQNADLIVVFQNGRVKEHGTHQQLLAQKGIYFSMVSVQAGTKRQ
# ROMK mod: human ROMK K+ channel modulation, primary screen; P48048; Tet-inducible ROMK, thallium flux fluorescence; actives lie on both sides; B-score at 10 µM; 2% of 130,000 active;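 active means signal ratio slope over the read window, or its plate-corrected B-score, at least 3 SD from the plate mean, either direction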;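 further: B-score of the F/F0 ratio slope over 7 to 12 s after thallium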
# Cl transport mod: modulates chloride dependent transport by human KCC2; AID 1456; B-score of Tl+ flux slope (higher = more flux/activation; lower = inhibition) at 10 µM; KCC2 cells, thallium flux FluoZin-2 fluorescence; Q9H2X9; 2.2% of 190,000 active;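 active means thallium flux slope and its plate-corrected score both differing from the plate sample mean at a set confidence after two filtering rounds, in either direction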;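 further: slope of fluorescence scaled to starting intensity during 10 to 20 s after thallium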
# ROMK retest: confirmation of human ROMK potassium channel modulators | shares compounds with ROMK mod | ROMK thallium flux, fluorescence ratio; active compounds read low | normalized thallium flux (F/F0 slope) at 10 µM | 54% of 3,000 active | AID 1917;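 active means Flux at 10 µM at least 3 SD below or above vehicle control mean in one or both replicates; inconclusive means no clear call, values can overlap the other calls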
# * = called active by the depositor; i = inactive; ? = inconclusive; nt = no result shown. Sampled rows, rich in hits. Any-hit rate of the full collection: about 3.3%.
SMILES,ABCG2 inh,PMI act hi M6P,PMI act,ABCB1 inh,ROMK mod,Cl transport mod,ROMK retest
Nc1ccccc1-c1nnc(-c2ccccc2N)n1N,26,0.9,1.1,1,0.22,-1.9,nt
N#CC1=C(SCC(=O)NC23CC4CC(CC(C4)C2)C3)NC(=O)C(C#N)C12CCCCC2 (configuration not stated),-8,0.8,0.8,-1,-3.7*,nt,0.057*
Cc1cc(=O)[nH]c(N=N/C(=N/Nc2ccccc2C)c2ccccc2)n1,nt,1.8,1.5,nt,0.5,1.3,nt
Cc1ccc(-n2nc(C)c(NS(=O)(=O)c3ccccc3)c2C)cc1C,2,0.9,1,1,nt,nt,nt
Cc1ccc(NC(=O)CCc2ccc(S(=O)(=O)N3CCOCC3)cc2)c(C)c1,10,1,1,0,3.2*,-0.089,0.086
Oc1c(C=C2N=c3ccccc3=N2)sc(=S)n1C1CCCCC1,-10,1,0.9,-2,nt,0.1,?
CN(CC(=O)Nc1ccc(C(N)=O)cc1)CC(=O)Nc1ccccc1Br,nt,nt,nt,nt,6.1*,-1.8,0.075
O=C(COc1ccccc1-c1ccccc1)NNC(=O)NC1CCCCC1,14,1,0.9,0,-0.45,-0.53,nt
COc1ccccc1NNC(=O)c1cc(C(C)(C)C)nn1Cc1ccccc1,nt,nt,nt,nt,nt,0.54,0.066*
COc1cccc(Oc2nnnn2-c2ccccc2)c1,24,1,1,0,0.95,-0.14,nt
O=C1CSC(c2cn(-c3ccccc3)nc2-c2cc3ccccc3o2)N1Cc1ccccc1 (configuration not stated),4,0.9,0.9,2,0.21,1.4,nt
Cc1ccc(S(=O)(=O)NC(CC(=O)NCc2ccco2)c2ccco2)cc1 (configuration not stated),1,0.9,1,0,2.8*,nt,?
CCS(=O)(=O)c1c([N+](=O)[O-])ncn1C,-2,1,1,0,-0.0059,0.32,nt
Cn1c(C(=O)NC2CCCC2)cc2c(=O)n(C)c3ccccc3c21,4,1,0.9,1,nt,-1,nt
CC(=O)Nc1ccc(C(=O)OCC(=O)Nc2c(F)cccc2F)cc1,nt,nt,nt,nt,nt,1,nt
CC(C)[C@H](NC(=O)C1CCCC1)c1nc2ccccc2[nH]1,11,1.1,1.2,1,-0.83,1.3,nt
O=C(NCCO)C1CCN(S(=O)(=O)c2ccc(F)cc2)CC1,1,0.9,0.9,0,-6.9*,nt,0.073
COc1cccc(C(=O)NNC(=O)c2ccccc2-n2cccc2)c1,12,1,1,2,1.2,0.62,nt
CCOC(=O)c1c(NC(=O)C(C)Sc2cccc[n+]2[O-])sc2c1CCN(Cc1ccccc1)C2 (configuration not stated),9,1.1,1.1,17,nt,-1.1,nt
O=C1NC(=O)/C(=C\c2ccc(N3CCOCC3)o2)N1,0,0.9,1.1,0,-3.6*,-0.034,?
COc1cc(CNCCc2ccccc2)ccc1OCc1ccc(Cl)nc1,4,1,0.9,2,-3.7*,0.33,0.057*
Cc1ccc(-n2cccn2)c(CN2CCC(CO)(CCc3ccccc3)CC2)c1,4,1,1,2,-3.3*,0.36,0.061*
COc1ccc(/C=N/n2c(SC)nnc2-c2ccccc2)c(OC)c1OC,-3,1,1,-3,3.4*,nt,0.08
CCOc1ccc(S(=O)(=O)N(C)CCO)cc1-c1nc2c(C(C)(C)C)nn(C)c2c(=O)[nH]1,1,0.9,0.9,2,-4.3*,nt,0.048*
CCCNC(=O)c1ccccc1NC(=O)c1ccccc1SC,13,1,1,1,0.062,-0.5,nt
SMILES,ABCG2 inh,PMI act hi M6P,PMI act,ABCB1 inh,ROMK mod,Cl transport mod,ROMK retest
CCN(CC)c1ccc2cc(C#N)c(=O)oc2c1,1,1,1,0,nt,nt,0.046*
CCc1cc2c(SCC(=O)c3ccccc3)ncnc2s1,7,1,1,1,nt,0.62,nt
CCOC(=O)c1c(CSc2ccccc2)n(C)c2cc(Br)c(OCC(O)CNC(CO)(CO)CO)cc12 (configuration not stated),10,0.9,0.8,1,-5.2*,-2.7,0.056*
COc1cc2ncnc(NCc3ccccc3Cl)c2cc1OC,4,1,1,2,-1.6,-1,nt
CCCCn1c(SCC(=O)Nc2cc(C)on2)nnc1-c1ccco1,4,1.1,1,1,3.2*,-0.47,0.078
CCOc1ncccc1C(=O)N1CCN(c2cc(Cl)ccc2C)CC1,17,0.8,0.9,2,3.3*,0.12,0.08
COc1ccc(OC)c(CCNC(=O)CS(=O)(=O)Cc2nc(-c3ccccc3C)oc2C)c1,6,1.3,1.3,1,nt,-2,nt
CC(=O)NS(=O)(=O)c1ccc(NC(=O)c2oc3c(Cl)cccc3c2C)cc1,nt,nt,nt,nt,nt,1.1,nt
CCOC(=O)N1N=C(C)CC1(O)c1ccc(Cl)cc1 (configuration not stated),7,1,1,0,-1.2,-0.47,nt
CCOc1ccc(N(C(=O)Cn2nnc3ccccc32)C(C(=O)NC(C)(C)CC)c2cccn2C)cc1 (configuration not stated),3,0.9,0.9,4,nt,-0.3,nt
CC(C)Cn1cc(C(=O)NC2CCN(Cc3ccccc3)CC2)c2c3ccccc3n(C)c2c1=O,3,1,1,3,-2.2*,nt,0.068*
CCCNc1nc(Cl)nc(NC(C)(C)C)n1,0,1.1,1.2,0,-3.8*,0.45,0.053*
O=C(O)c1ccc(OCCn2ccnc2)cc1,2,1.3,1.2,0,0.12,nt,0.073
Cc1cc(C)nc(/N=C(\N)Nc2cccc(OCc3ccccc3)c2)n1,nt,nt,nt,nt,nt,-0.037,0.055*
O=C(O)COc1cccc(NC(=O)c2ccccc2)c1,2,1.1,1.1,1,0.39,0.28,nt
CN(C)c1ccc(/C=C2/NC(=O)NC2=O)cc1,8,0.9,1,0,-0.97,0.013,nt
COc1cc(N2CCCC2)c(OC)cc1/C=c1/sc2nc3ccccc3n2c1=O,63,0.5,0.8,36,-2.5,-2.4,0.051*
O=C(O)C[C@@H]1C(=O)O[C@@H]2C(COC(=O)c3cc(O)c(O)c(O)c3)O[C@@H](OC(=O)c3cc(O)c(O)c(O)c3)[C@@H](OC(=O)c3cc(O)c(O)c4c3[C@H]1[C@H](O)C(=O)O4)[C@H]2OC(=O)c1cc(O)c(O)c(O)c1 (some centres not stated),nt,nt,nt,nt,nt,-1.1,nt

# Screening results: PubChem BioAssay, several laboratories
